This is a sample that favours compounds with a hit; in the whole collection about 1.8% have one here.
DAGLB inh – blocks human DAGLB lipase activity. Q8NCG7. hit rate 0.059% among 340,000. HEK293T DAGLB membrane lysate, EnzChek fluorogenic substrate. inhibition, % at 5.17 µM; in the data active = inhibition above about 34%;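 also: 0% = enzyme with vehicle and 100% = wells lacking enzyme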
Target sequence (Q8NCG7 whole entry, looked up): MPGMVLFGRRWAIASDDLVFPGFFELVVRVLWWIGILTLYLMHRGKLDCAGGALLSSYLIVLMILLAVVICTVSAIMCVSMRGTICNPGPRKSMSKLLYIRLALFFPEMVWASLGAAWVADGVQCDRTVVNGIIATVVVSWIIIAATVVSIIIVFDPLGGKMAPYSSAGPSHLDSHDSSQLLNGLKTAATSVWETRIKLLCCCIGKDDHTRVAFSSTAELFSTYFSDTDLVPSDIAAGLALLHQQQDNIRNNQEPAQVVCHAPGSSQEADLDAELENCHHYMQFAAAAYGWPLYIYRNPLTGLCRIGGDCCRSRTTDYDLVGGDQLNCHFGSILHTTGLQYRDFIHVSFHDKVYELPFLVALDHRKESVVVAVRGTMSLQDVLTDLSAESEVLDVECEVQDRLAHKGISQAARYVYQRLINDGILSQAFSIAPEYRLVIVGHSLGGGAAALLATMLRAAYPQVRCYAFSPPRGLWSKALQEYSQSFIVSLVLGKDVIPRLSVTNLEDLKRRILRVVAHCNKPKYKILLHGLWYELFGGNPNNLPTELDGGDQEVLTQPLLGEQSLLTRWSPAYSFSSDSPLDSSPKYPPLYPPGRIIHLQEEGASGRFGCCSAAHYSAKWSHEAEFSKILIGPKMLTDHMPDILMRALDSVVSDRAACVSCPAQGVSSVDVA
MsrA act – activators of bovine methionine sulfoxide reductase A | activation, % at 10.6 µM | hit rate 0.3% among 360,000 | purified bovine MsrA, absorbance read-out; in the data active = activation above about 7.5%;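 also: 0% = vehicle and 100% = reference activator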
SKN-1 block – inhibitors of C. elegans SKN-1 | C. elegans VP596 Pgst-4::GFP/RFP ratio, acrylamide-induced, 24 h | hit rate 0.49% among 360,000 | inhibition, % at 21.8 µM;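 active = interference check ratio from 0.5 to 1.5 plus GFP to RFP signal ratio inhibition reaching or exceeding a fixed threshold, cut at about 30% in these data, passing the limit was not always enough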
beta cell repl – induces beta-cell replication in MIN6 cells; hit rate 0.29% among 330,000; proliferation, % at 10 µM; MIN6 cells proliferation, ATPlite luminescence, 48 h; cells starved in 0.2% serum; 100% = growth in 10% serum; AID 2380;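 active = compounds whose signal lies at least 3.5 SD above the mean of all wells on their plate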;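 also: 0% = DMSO-treated cells in low-serum medium and 100% = 10% serum control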
MsrA inhibitor – inhibits bovine methionine sulfoxide reductase A | purified bovine MsrA, absorbance read-out | hit rate 0.75% among 360,000 | inhibition, % at 15.5 µM; in the data active = inhibition above about 4.5%;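 also: 0% = vehicle wells with enzyme and 100% = reference inhibitor wells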
MT1-MMP act inh – inhibitors of human MT1-MMP activation. hit rate 0.061% among 360,000. HT1080 RFP-PRO-GFP cells, GFP/RFP ratio fluorescence, overnight; percent of plate control window, DMSO zero. P50281. AID 651647. GFP/RFP ratio change, % at 20 µM;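 active = GFP/RFP ratio change of at least 30% with cell ATP level not reduced by more than half and red fluorescence within 50% of control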
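Assay system: RFP-PRO-GFP reporter HT1080 cells; read-out basis: GFP/RFP fluorescence ratio; benchmarks: DMSO wells and RFP-L50D-GFP cells; doses: 20 µM single dose, 1% DMSO; schedule: overnight cell settling, then overnight compound exposure, 37 °C, 5% CO2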
The depositor's hits bear a star.

What do the screens show for `O=C(O)C1CCCCC1C(=O)NCCc1c[nH]c2ccccc12` (stereo not drawn)?
DAGLB inh: 3; MsrA act: -1; SKN-1 block: 37*; beta cell repl: -3; MsrA inhibitor: -1; MT1-MMP act inh: -3

How did COc1ccc(C2C3=C(CC(c4ccco4)CC3=O)Nc3ccccc3N2C(C)=O)cc1 (stereo not drawn) do in these assays?
DAGLB inh: 5; MsrA act: -4; SKN-1 block: 21; beta cell repl: -3; MsrA inhibitor: 5.3*; MT1-MMP act inh: -4

What do the screens show for `COc1cc(CNC2CCCC2)cc(Cl)c1OCc1ccc(F)cc1`?
DAGLB inh: -1; MsrA act: 1; SKN-1 block: 56*; beta cell repl: -5; MsrA inhibitor: 0; MT1-MMP act inh: 3

What do the screens show for `Cc1ccc2cc(NC(=O)c3ccc(C(C)(C)C)cc3)ccc2n1`?
DAGLB inh: -3; MsrA act: -1; SKN-1 block: 28; beta cell repl: -6; MsrA inhibitor: 0; MT1-MMP act inh: 5

Results for Cc1oc(C)c2c(=O)ccc3c(c12)OC(N)=C(C#N)C3c1ccccc1 (stereo not drawn) ?
DAGLB inh: 2; MsrA act: -3; SKN-1 block: 48*; beta cell repl: -4; MsrA inhibitor: 3; MT1-MMP act inh: -52

What do the screens show for `CC(=O)NC(Cc1ccc(F)cc1)C(=O)N1CCN(C(=O)NCc2ccccc2)CC1` (stereo not drawn)?
DAGLB inh: -3; MsrA act: -2; SKN-1 block: 49*; beta cell repl: -1; MsrA inhibitor: 0; MT1-MMP act inh: 10

How did COc1ccc(/C=C/C(=O)Nc2nonc2NC(C)=O)cc1 do in these assays?
DAGLB inh: 1; MsrA act: -7; SKN-1 block: 9; beta cell repl: -4; MsrA inhibitor: 4.6*; MT1-MMP act inh: 6

What do the screens show for `Cc1sc(NC(=O)/C=C/c2ccc3c(c2)OCO3)nc1-c1ccccc1`?
DAGLB inh: 1; MsrA act: 0; SKN-1 block: 11; beta cell repl: -1; MsrA inhibitor: 0; MT1-MMP act inh: -13

Results for O=C(Nc1ccc(-c2noc(CCc3ccccc3)n2)cc1)c1ccco1 ?
DAGLB inh: -5; MsrA act: -2; SKN-1 block: 44*; beta cell repl: -4; MsrA inhibitor: 0; MT1-MMP act inh: -2

What do the screens show for `O=S(=O)(c1ccc(F)cc1)n1ccc(-c2cccc(OCc3c(F)cccc3Cl)c2)n1`?
DAGLB inh: -13; MsrA act: -1; SKN-1 block: 42*; MsrA inhibitor: -1; MT1-MMP act inh: -6

What do the screens show for `CC1OC(CC(=O)O)CC2=C1C(=O)c1c(O)cccc1C2=O` (stereo not drawn)?
DAGLB inh: -2; MsrA act: 67*; SKN-1 block: 9; MsrA inhibitor: 9.9*; MT1-MMP act inh: -57

Results for CC1CCCN(C(=O)Nc2ccc([N+](=O)[O-])cc2)C1 (stereo not drawn) ?
MsrA inhibitor: 2

Results for Cc1ccccc1-c1ccc2c(c1)[C@@H]1C[C@H](N(C)S(=O)(=O)c3ccc(Cl)cc3)[C@H]([C@H](C)O)CN1CC2 ?
MsrA inhibitor: 1

How did CC(C)(C)n1nc(C2CC2)cc1NC(=O)Nc1ccccc1 do in these assays?
MsrA inhibitor: 1

How did Cn1c(SCc2ccccc2)nc(C(F)(F)F)cc1=O do in these assays?
DAGLB inh: -2; MsrA act: -2; SKN-1 block: -11; beta cell repl: 2; MsrA inhibitor: -1; MT1-MMP act inh: -2

What do the screens show for `CCOc1ccc(CCNC(=O)COC(=O)c2oc3ccccc3c2COC)cc1OCC`?
DAGLB inh: -2; MsrA act: -2; SKN-1 block: 18; beta cell repl: 4; MsrA inhibitor: 2; MT1-MMP act inh: 1

How did CCOC(=O)C1CSCCS(=O)(=O)N1Cc1ccc(F)cc1F (stereo not drawn) do in these assays?
MsrA inhibitor: 1

Results for O=C(N[C@H](C(=O)N1CCC[C@H]1C(=O)NC1CCCC1)c1ccccc1)C1CCCC1 ?
MsrA inhibitor: 1

How did CC1(C)OC(c2ccccc2)=C/C(=C/C=C2C(=O)c3ccccc3C2=O)O1 do in these assays?
DAGLB inh: 6; MsrA act: -3; SKN-1 block: 60*; beta cell repl: -3; MsrA inhibitor: -1; MT1-MMP act inh: -13

What do the screens show for `COc1ccc(C(C)C)cc1S(=O)(=O)n1cnc(C)c1`?
DAGLB inh: -2; MsrA act: 0; SKN-1 block: 40*; beta cell repl: 5; MsrA inhibitor: -1; MT1-MMP act inh: 2

What do the screens show for `COC[C@H]1CCCN1[C@@H]1CS(=O)(=O)N[C@H]1COCc1ccccc1`?
MsrA act: -5; SKN-1 block: -3; MsrA inhibitor: 1; MT1-MMP act inh: -2

What do the screens show for `O=C(CSc1nc2ccccc2c(=O)n1-c1ccccc1)N/N=C/C=C/c1ccccc1[N+](=O)[O-]`?
DAGLB inh: 1; MsrA act: -4; SKN-1 block: -7; beta cell repl: -2; MsrA inhibitor: 0; MT1-MMP act inh: 1

Results for O=S1(=O)CC(N2CCCC2)CN1Cc1cn(Cc2ccc(C(F)(F)F)cc2)nn1 (stereo not drawn) ?
MsrA inhibitor: 0

How did O=C(Nc1ccccn1)c1ccc(C(=O)Nc2ccccn2)cc1 do in these assays?
DAGLB inh: 1; MsrA act: 0; SKN-1 block: 20; beta cell repl: -4; MT1-MMP act inh: -1

How did Cc1noc(C)c1CSCC(=O)Nc1nc2c(F)cc(F)cc2s1 do in these assays?
DAGLB inh: 0; MsrA act: -10; SKN-1 block: -5; beta cell repl: -4; MsrA inhibitor: 0; MT1-MMP act inh: -7

What do the screens show for `CC(=NNS(=O)(=O)c1ccc([N+](=O)[O-])cc1)c1ccc(C)cc1`?
DAGLB inh: 0; MsrA act: -3; SKN-1 block: 2; MsrA inhibitor: 0; MT1-MMP act inh: -6

Results for Cc1ccc(-c2c(C)cc3oc(=O)cc(-c4ccccc4)c3c2C)cc1 ?
DAGLB inh: -9; MsrA act: -2; SKN-1 block: 7; MsrA inhibitor: 0; MT1-MMP act inh: 0

How did COC(=O)c1ccc2c(c1O)C(=O)c1ccccc1C2=O do in these assays?
DAGLB inh: -6; MsrA act: 9.3*; SKN-1 block: -5; beta cell repl: -6; MsrA inhibitor: 0; MT1-MMP act inh: -1

How did Cc1nc(Oc2ccccc2)c2oc3ccccc3c2n1 do in these assays?
DAGLB inh: -2; MsrA act: -1; SKN-1 block: 38*; beta cell repl: 6; MsrA inhibitor: 0; MT1-MMP act inh: 1

How did Cc1ccc2nc(NC(=O)c3ccco3)sc2c1 do in these assays?
DAGLB inh: -1; MsrA act: -5; SKN-1 block: 45*; beta cell repl: -4; MsrA inhibitor: 2; MT1-MMP act inh: 10

How did COC(=O)c1c(-c2ccccc2)noc1-c1ccccc1 do in these assays?
MsrA act: -1; SKN-1 block: 45*; beta cell repl: -2; MsrA inhibitor: -1; MT1-MMP act inh: -3

What do the screens show for `O=[N+]([O-])c1ccc(Oc2ccc(F)cc2)c2ccncc12`?
DAGLB inh: 0; MsrA act: -3; SKN-1 block: 36*; beta cell repl: 4; MsrA inhibitor: 1; MT1-MMP act inh: -13
